Measured values: ChEMBL document CHEMBL3351296, “Synthesis, antioxidant and photoprotection activities of hybrid derivatives useful to prevent skin cancer” (Bioorg Med Chem, 2014)
pIC50: −log10 of the molar value.

Experiments:
[1] = In vitro photoprotection of the compound assessed as UVA protection factor by Optometric 290S analyzer
Method in brief: (§1)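 Transmittance scans were taken from 290 to 400 nm at 2 nm intervals and compared against a reference scan. SPF, UVA protection factor and UVA/UVB ratio were calculated from the transmittance data.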

[2] = Antioxidant activity of the compound assessed as reduction in absorbance of DPPH after 60 mins incubation at 100 uM by DPPH radical scavenging /microplate assay; type: physicochemical; details: 1 h
Method in brief: (§2)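 DPPH radical prepared in methanol. Test compounds and standards made as 10 mM DMSO stocks, diluted in methanol, and tested at […]; final DMSO […]. Samples mixed with DPPH in triplicate, kept at 37 °C protected from light, and read at 519 nm after 30 and 60 min. % scavenging = (Abs control − Abs sample)/Abs control × 100.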

[3] = Antioxidant activity of the compound assessed as reduction in absorbance of DPPH after 60 mins incubation at 300 uM by DPPH radical scavenging /microplate assay; type: physicochemical; details: 1 h; method in brief: as §2
[4] = Antioxidant activity of the compound assessed as reduction in absorbance of DPPH after 60 mins incubation at 35 uM by DPPH radical scavenging /microplate assay; type: physicochemical; details: 1 h; method in brief: as §2
[5] = In vitro photoprotection of the compound assessed as UVA to UVB ratio by Optometric 290S analyzer; method in brief: as §1
[6] = Antioxidant activity of the compound assessed as reduction in absorbance of DPPH after 60 mins incubation at 1000 uM by DPPH radical scavenging /microplate assay; type: physicochemical; details: 1 h; method in brief: as §2
[7] = In vitro photoprotection of the compound assessed as sun protection factor by Optometric 290S analyzer; method in brief: as §1
[8] = Antioxidant activity of the compound assessed as reduction in absorbance of DPPH after 60 mins incubation by DPPH radical scavenging /microplate assay; type: physicochemical; method in brief: as §2

Row | SMILES | UVAPF [1] | inhibition (INH) [2] | inhibition (INH) [3] | inhibition (INH) [4] | Ratio [5] | inhibition (INH) [6] | SPF [7] | pIC50 [8]
1 | COc1ccc(/C=C/C=N/NC(=O)c2ccc(C(C)(C)C)cc2)cc1 | 4 | -8.3% | -5.6% | -6.6% | 1 | -7.1% | 4 | –
2 | CCCCC(CC)COC(=O)C=Cc1ccc(OC)cc1 (configuration not stated) | – | – | – | – | – | – | 13 | –
3 | COc1ccc(C(=O)CC(=O)c2ccc(C(C)(C)C)cc2)cc1 | 39 | – | – | – | 1.8 | – | – | –
4 | O=C1O[C@H]([C@@H](O)CO)C(O)=C1O [ASCORBIC ACID] | – | 77.9% | 80.7% | 18.8% | – | 81.2% | – | 4.19
5 | Oc1ccc(/C=C/c2cc(O)cc(O)c2)cc1 [RESVERATROL] | 2 | 45.5% | 71.3% | 20.5% | 0.6 | 73.8% | 2 | 3.96
6 | CC(C)(C)c1ccc(C(=O)N/N=C/c2cc(O)cc(O)c2)cc1 | 3 | 10.9% | 20.1% | 7% | 0.6 | 31.3% | 4 | –
7 | COc1ccc(/C=C/C=N/NC(=O)c2ccc(O)cc2)cc1 | 2 | -1.5% | -2.6% | -3.4% | 1.1 | 2.8% | 2 | –
8 | COc1cc(/C=C/C=N/NC(=O)c2ccc(O)cc2)ccc1O | 2 | 56.7% | 77.2% | 34.8% | 1.2 | 75.5% | 2 | 4.05
9 | COc1ccc(C(=O)c2ccccc2)c(O)c1 | – | – | – | – | 0.6 | – | 1 | –
10 | O=C(N/N=C/c1cc(O)cc(O)c1)c1ccc(O)cc1 | 4 | 11.2% | 26.5% | 5.6% | 0.6 | 34.2% | 5 | –
11 | CC(C)(C)c1ccc(C(=O)N/N=C/c2ccc(O)cc2)cc1 | 2 | 15% | 28.9% | 10.2% | 0.8 | 38.7% | 2 | –
12 | COc1cc(/C=C/C=N/NC(=O)c2ccc(C(C)(C)C)cc2)ccc1O | 2 | 45.6% | 75.1% | 20% | 1.1 | 76.1% | 2 | 3.96
13 | O=C(N/N=C/c1ccc(O)cc1)c1ccc(O)cc1 | 2 | 38% | 54.4% | 18.4% | 0.8 | 65% | 3 | 3.56
